High-throughput results (PubChem BioAssay)
TRPC4 potent – TRPC4 (mouse) allosteric potentiation; HEK293 TRPC4beta/mu-opioid, DAMGO EC20, Fluo-4 Ca2+ flux; hits give high values; B-score at 10 µM; Q9QUQ5; 310,000 compounds, 0.42% hits; AID 2227;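 active means B-score of calcium response area above 5 SD of library B-scores, with initial fluorescence ratio within 5 SD of library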
TRPC4 act – activators of mouse TRPC4 channel; B-score at 10 µM; HEK293 TRPC4beta/mu-opioid, Fluo4 calcium fluorescence; hits give high values; 310,000 compounds, 0.49% hits;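 active means B-score above 5 SD of library B-scores, and initial fluorescence ratio not above library mean plus 5 SD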;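 further: positive B-score marks a calcium rise read as TRPC4 activation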
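Assay system: HEK293 stable line with TRPC4beta plus mu-opioid receptor. Times: dye 45 min RT, read 110 s. Measured by: kinetic Fluo4 calcium fluorescence. Measure: B score of integrated ratio. Controls: assay buffer as low control, maximal DAMGO as high control.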
TRPC4 block – TRPC4 (mouse) channel inhibition. Q9QUQ5. 300,000 compounds, 0.39% hits. HEK293 TRPC4beta/mu-opioid, DAMGO-evoked Fluo4 calcium flux; hits give low values. B-score at 10 µM;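 active means B-score over 3 SD under the library average, no early fluorescence shift, positive overall ratio signal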
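test system = HEK293 cells with stable TRPC4beta plus mu-opioid receptor expression | detection = Fluo4 Ca2+ flux fluorescence | read-out = integrated fluorescence ratio relative to baseline, converted to per-well B score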
TRPC6 act – activators of mouse TRPC6 channel; HEK293-TRPC6 membrane potential dye fluorescence; hits give high values; B-score at 10 µM; 310,000 compounds, 0.13% hits;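 active means B-score of the integrated fluorescence ratio above library mean plus 3 SD, and starting fluorescence ratio within library mean plus 5 SD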;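 further: higher score means more depolarization so channel activation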
TRPC6 inh – mouse TRPC6 channel inhibition; Q61143; B-score at 10 µM; HEK293-TRPC6, membrane potential dye, ACh-evoked depolarization; hits give low values; 310,000 compounds, 1.1% hits; AID 2553;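 active means B-score under library mean minus 3 SD, initial fluorescence not abnormally high, positive integrated signal ratio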;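 further: B-score derived from integrated fluorescence ratio over the kinetic read; more negative B-score means stronger inhibition of depolarization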
A number is an active result; 0 = inactive. A selection: hits, their analogues and other compounds. The true share with any hit is near 2.3%.

SMILES	TRPC4 potent	TRPC4 act	TRPC4 block	TRPC6 act	TRPC6 inh
CCOC(=O)/C(C#N)=C/c1c(N2CCN(c3ccc(OC)cc3)CC2)nc2c(C)cccn2c1=O	11	0	0	0	0
CC1CC(C)CN(CCCNC(=O)C2CCN(S(=O)(=O)N3CCCCC3)CC2)C1 (stereo not drawn)	0	59	0	0	0
CC(=O)C(C(C)=O)c1cc(NS(=O)(=O)c2ccccc2)ccc1NS(=O)(=O)c1ccccc1	0	47	0	0	0
CN(Cc1nc(-c2ccc3c(c2)OCO3)no1)CC1(N2CCOCC2)CCCCC1	35	0	0	0	0
COc1ccc(/C=N/Nc2cc(C)nc(-n3nc(C)cc3C)n2)cc1	19	0	0	0	0
CC(=O)Nc1sc(N/N=C/c2ccc(C)cc2)nc1-c1ccc(C)cc1	0	0	0	0	0
NNC(=O)c1[nH]c2ccc([N+](=O)[O-])cc2c1-c1ccccc1	0	0	-6	0	0
COc1ccccc1N1CCN(C2CCCN(Cc3ccc(Cl)cc3)C2)CC1 (stereo not drawn)	0	0	0	0	0
COC(=O)c1c(NC(=O)CN2CCN(Cc3ccc4c(c3)OCO4)CC2)sc(C)c1C	0	0	0	0	0
COc1ccc(S(=O)(=O)N2CCN(C3CCCC(C)C3)CC2)cc1 (stereo not drawn)	0	0	0	0	0
COc1ccccc1N1CCN(C(=O)CSc2nc(C)c(C)c(=O)[nH]2)CC1	0	0	0	0	0
CC(C)C1CC(CCNCc2ccc(N(C)C)cc2)(c2ccccc2)CCO1 (stereo not drawn)	0	100	0	0	0
CCOC(=O)c1cc(C(=O)c2ccccc2O)cn2c(=O)c3c(C)c(C)sc3nc12	0	0	0	0	0
CC1CCC(C(=O)NC(C(=O)Nc2ccccn2)C(C)C)CC1 (stereo not drawn)	0	0	0	0	0
Cc1ccc(CSc2nnc(-c3cccc(S(=O)(=O)N4CCOCC4)c3)n2C2CCCC2)cc1	18	0	0	0	0
CCCCOc1ccc(OCCNC(=O)C2CCCN2C(=O)Nc2ccccc2)cc1 (stereo not drawn)	0	0	0	0	0
COc1cc2c(cc1OC)C(c1ccc(-c3ccc(Cl)c(Cl)c3)o1)=NCC2	0	0	0	0	0
Clc1cc(/C=N\NC2=NCCN2)cc(Cl)n1	18	0	0	0	0
CCc1cc2c(CN3CCN(C)CC3)cc(=O)oc2cc1O	0	51	0	0	0
COc1ccc(C(=O)Nc2cccc(N(C)S(C)(=O)=O)c2)cc1OC	0	0	0	0	0
COC(=O)c1ccccc1NC(=S)NC(=O)C1CCCCC1	16	0	0	0	0
CN1CCN(C/C(=C2/N=C(c3ccccc3)OC2=O)N(C)C)CC1	13	0	0	0	0
Cc1c(N2C(=O)/C(=C/C3CC=CCC3)SC2=S)c(=O)n(-c2ccccc2)n1C (stereo not drawn)	0	0	0	0	0
COc1ccc(CN(CC(=O)NCCc2ccccc2)C(=O)CCC(=O)Nc2cc(C)ccn2)cc1	0	0	0	0	0
NC(=O)C[n+]1cccc(CNC(=O)c2ccc(OC(F)F)cc2)c1	0	0	0	0	0
SMILES	TRPC4 potent	TRPC4 act	TRPC4 block	TRPC6 act	TRPC6 inh
COc1ccccc1N=C1NC(=O)/C(=C/c2ccc(N(C)C)cc2)S1	0	0	0	0	0
Cn1cnnc1SCC(=O)NC1CCCCCC1	0	0	0	0	0
CN(C)CCCOc1cccc(Cl)c1	32	64	0	0	0
Clc1ccc2c(c1)CCc1cccnc1C2=C1CCNCC1	0	0	0	0	-6
Cc1ccc(C(=O)NCCNC(=O)c2ccccn2)cc1	0	0	0	0	0
CCc1ccccc1OCCCCCNCCO	11	0	0	0	0
O=C(CCc1ccccc1)Nc1ccnn1C1CCN(C/C=C/c2ccccc2)CC1	0	0	-6	0	0
COc1ccc(NC(=O)c2c[nH]n3c(=O)cc(C4CCN(C(=O)OC(C)(C)C)CC4)nc23)cc1Cl	0	0	-7	0	0
O=C(NC1CC1)C1CCN(C2CCN(C(=O)CSc3ccccc3)CC2)CC1	0	0	0	0	0
COc1ccc(CNS(=O)(=O)c2ccc3c(c2)N(C(C)=O)CC(C)S3)cc1 (stereo not drawn)	0	0	0	0	0
CC(C)c1ccc(N2C(=O)CC(NNC(=O)c3ccccc3Cl)C2=O)cc1 (stereo not drawn)	0	0	0	0	0
Clc1c(-c2nnc3n2CCCCC3)sc2ccccc12	0	0	0	0	0
COc1ccc(CC2(CO)CCN(C/C=C/c3ccccc3OC)CC2)cc1	0	0	-6	0	0
CCOC(=O)c1c(NC(NC(C)=O)C(Cl)(Cl)Cl)sc2c1CCCC2 (stereo not drawn)	21	0	0	0	0
C=CCOc1c(CCC)cc(CCC)cc1C(N)=O	0	0	0	0	0
CC1(c2ccc(OC(F)F)cc2)NC(=O)N(CC(=O)c2ccc3c(c2)OCO3)C1=O (stereo not drawn)	0	62	0	0	0
O=S(=O)(/C=C/c1ccccc1)N1CCOCC1	0	0	0	0	0
C=CCNC(=S)N/N=C/c1ccc(C(C)(C)C)cc1	0	0	-6	0	0
CC(C)(C)c1cc(C(=S)N2CCN(CCO)CC2)cc(C(C)(C)C)c1O	0	0	0	0	0
CCCN(CCC)CCNC(=O)c1cc2c(-c3ccc(Cl)cc3)nn(C)c2s1	0	47	0	0	0
Cc1nn(Cc2noc(C(=O)NCCc3ccccn3)n2)c(C)c1Br	0	82	0	0	0
Cc1cc(-c2ccc(Cl)cc2Cl)c(C#N)c(=O)[nH]1	0	0	0	0	0
CCOP(=O)(OCC)c1nc(-c2cccc3ccccc23)oc1N1CCCCC1	23	0	0	0	0
NC(=O)c1nsc(C(=O)N(Cc2ccc(F)cc2)C(C(=O)NCC2CCCO2)c2ccc(F)cc2)c1N (stereo not drawn)	0	0	-7	0	0
CC(Oc1ccc2c(=O)c(-c3ccc(Cl)cc3)c(C(F)(F)F)oc2c1)C(=O)O (stereo not drawn)	0	0	0	0	0
Cc1ccc(C(=O)NCC(=O)OCc2csc(-c3ccccc3)n2)cc1	0	0	0	0	0
COc1ccc(-c2ccc(CNCc3ccccn3)o2)cc1Cl	0	0	-8	0	0
Cc1ccc(OCC(=O)N(C)CCc2ccccn2)cc1	0	89	0	0	0
Cc1cc(NC(=O)Cn2c(=O)n(CCCCC(=O)NC3CCN(Cc4ccccc4)CC3)c(=O)c3ccccc32)n[nH]1	11	0	0	0	0
